Converted amounts (≈) assume the structure as drawn. The source made the active and inactive calls. The calls are words filed in the database; no cut-off is given here.
What was measured:
[1] = target: Transient receptor potential cation channel subfamily M member 8 (Rattus norvegicus, UniProt Q8R455); test: Antagonist activity at rat TRPM8 expressed in CHO cells assessed as inhibition of icilin-induced Ca2+ influx incubated 2.5 mins prior icilin induction by flash luminometry; format: functional, cell-based
Method in brief: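 CHO cells stably expressing rat TRPM8 under a tetracycline-inducible T-REx system, co-transfected with aequorin. Seeded 24 h before assay; expression induced with 0.5 μg/mL tetracycline. Luminescence was read on a CCD-camera luminometer.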

[2] = Intrinsic clearance in CD1 rat liver microsomes at 1 uM after 30 mins; format: ADME, Microsome; conditions: read-out: CLH
[3] = AUC (infinity) in Sprague-Dawley rat at 2 mg/kg, iv by LC-MS/MS analysis; format: ADME, organism-based; set-up: time infinity, dose 2 mg/kg, route intravenous; conditions: plasma
Method in brief: (§1)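 Fed male Sprague–Dawley rats, n = 3, given 2 mg/kg iv in DMSO. Measured by LC/MS/MS; noncompartmental analysis; mean(SD).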

[4] = Volume of distribution at steady state in Sprague-Dawley rat at 2 mg/kg, iv by LC-MS/MS analysis; format: ADME, organism-based; set-up: dose 2 mg/kg, route intravenous; conditions: in vivo, read-out: Vdss; method in brief: as §1
[5] = test system: Rattus norvegicus; test: Antinociceptive activity in Sprague-Dawley rat assessed as inhibition of icilin-induced wet-dog shakes at 100 mg/kg, po administered 90 mins prior icilin challenge measured for 30 mins; format: functional, organism-based; set-up: dose 100 mg/kg
Method in brief: (§2)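 Male Sprague–Dawley rats (220–300 g, n = 5–13/treatment) were habituated 30 min to the room, then 20 min to an observation cylinder, kept out of sight of other rats. Compound or vehicle (5% Tween 80/Oraplus) given po 90 min before icilin (0.5 mg/kg ip in 100% PEG 400). Wet-dog shakes counted for 30 min afterwards.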

[6] = test system: Plasma; test: Plasma concentration in Sprague-Dawley rat at 100 mg/kg, po; format: ADME, organism-based; set-up: dose 100 mg/kg, route oral; conditions: in vivo
Method in brief: (§3)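 Male Sprague–Dawley rats (n = 8 per group) dosed po in 5% Tween 80/Oraplus 90 min before icilin challenge in the wet-dog-shake study. Plasma collected 2 h after oral dosing.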

[7] = AUC (infinity) in Sprague-Dawley rat at 10 mg/kg, po by LC-MS/MS analysis; format: ADME, organism-based; set-up: time infinity, dose 10 mg/kg, route oral; conditions: plasma
Method in brief: (§4)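 Fasted male Sprague–Dawley rats, n = 3, given 10 mg/kg by oral gavage as a suspension in 5% Tween 80/Oraplus. Plasma taken predose and at 0.25, 0.5, 1, 2, 4, 6, 8, 12 and 16 h. Measured by LC/MS/MS; noncompartmental analysis; mean(SD).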

[8] = Cmax in Sprague-Dawley rat at 10 mg/kg, po by LC-MS/MS analysis; format: ADME, organism-based; set-up: dose 10 mg/kg, route oral; conditions: in vivo; method in brief: as §4
[9] = Oral bioavailability in Sprague-Dawley rat at 10 mg/kg by LC-MS/MS analysis; format: ADME, organism-based; conditions: in vivo; method in brief: as §4
[10] = test system: Rattus norvegicus; test: Antinociceptive activity in po dosed Sprague-Dawley rat assessed as inhibition of icilin-induced wet-dog shakes administered 90 mins prior icilin challenge measured for 30 mins; format: functional, organism-based; method in brief: as §2
[11] = test system: Rattus norvegicus; test: Antinociceptive activity in Sprague-Dawley rat assessed as inhibition of icilin-induced wet-dog shakes at 3 mg/kg, po administered 90 mins prior icilin challenge measured for 30 mins; format: functional; method in brief: as §2
[12] = test system: Rattus norvegicus; test: Antinociceptive activity in Sprague-Dawley rat assessed as inhibition of icilin-induced wet-dog shakes at 30 mg/kg, po administered 90 mins prior icilin challenge measured for 30 mins; format: functional; method in brief: as §2
[13] = test system: Plasma; test: Plasma concentration in Sprague-Dawley rat at 30 mg/kg, po; format: ADME, organism-based; set-up: dose 30 mg/kg, route oral; conditions: in vivo; method in brief: as §3

Chain of Transient receptor potential cation channel subfamily M member 8 (Q8R455 whole entry): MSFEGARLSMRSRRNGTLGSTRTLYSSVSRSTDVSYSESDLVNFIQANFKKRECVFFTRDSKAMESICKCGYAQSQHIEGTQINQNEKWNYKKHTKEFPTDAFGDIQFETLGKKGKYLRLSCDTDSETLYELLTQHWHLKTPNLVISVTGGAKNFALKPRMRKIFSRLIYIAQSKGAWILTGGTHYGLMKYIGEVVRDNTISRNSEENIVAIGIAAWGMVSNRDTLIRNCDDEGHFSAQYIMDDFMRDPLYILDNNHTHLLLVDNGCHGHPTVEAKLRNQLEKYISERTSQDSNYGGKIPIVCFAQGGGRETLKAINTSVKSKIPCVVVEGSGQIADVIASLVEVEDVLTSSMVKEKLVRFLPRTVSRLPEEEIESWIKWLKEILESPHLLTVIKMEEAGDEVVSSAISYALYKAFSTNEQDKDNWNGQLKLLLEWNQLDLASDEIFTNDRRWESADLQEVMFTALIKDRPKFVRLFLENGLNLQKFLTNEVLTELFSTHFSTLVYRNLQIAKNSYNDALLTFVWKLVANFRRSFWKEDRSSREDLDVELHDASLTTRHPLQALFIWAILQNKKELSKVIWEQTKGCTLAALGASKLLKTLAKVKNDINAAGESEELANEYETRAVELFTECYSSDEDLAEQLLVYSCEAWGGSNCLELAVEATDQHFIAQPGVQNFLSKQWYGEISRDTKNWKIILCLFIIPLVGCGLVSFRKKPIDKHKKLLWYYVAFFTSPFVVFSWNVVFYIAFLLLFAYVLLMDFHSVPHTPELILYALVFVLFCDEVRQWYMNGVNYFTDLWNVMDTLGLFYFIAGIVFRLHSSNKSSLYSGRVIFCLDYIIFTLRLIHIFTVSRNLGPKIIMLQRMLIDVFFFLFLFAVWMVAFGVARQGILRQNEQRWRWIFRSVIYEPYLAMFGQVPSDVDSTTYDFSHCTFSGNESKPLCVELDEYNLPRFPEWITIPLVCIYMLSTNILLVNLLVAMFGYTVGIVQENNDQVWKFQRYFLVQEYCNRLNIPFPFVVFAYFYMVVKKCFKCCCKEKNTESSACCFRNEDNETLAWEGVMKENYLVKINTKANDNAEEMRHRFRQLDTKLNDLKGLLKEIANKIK

Row | Structure (SMILES) | IC50 [1] | microsomal CLint at 1 µM [2] | other results
1 | O=C(Nc1ccccc1)N1CCc2sccc2C1c1ccc(C(F)(F)F)cc1 (centres undefined) | 290 nM | 211 µL/min/mg | –
2 | CCCC1c2ccsc2CCN1C(=O)Nc1ccc(Cl)cc1 (centres undefined) | 1390 nM | > 399 µL/min/mg | –
3 | O=C(Nc1ccc(F)cc1)N1CCc2ccccc2[C@@H]1c1ccc(C(F)(F)F)cc1 | – | – | AUC(0-inf) [3]: 347 ng·h/mL; Vd [4]: 15.8 L/kg; inhibition [5]: inactive; Cp [6]: 521 ng/mL
4 | CC(C)NC(=O)N1CCc2sccc2C1c1ccc(C(F)(F)F)cc1 (centres undefined) | 550 nM | > 399 µL/min/mg | –
5 | O=C(Nc1ccc(F)cc1)N1CCc2c(F)cccc2C1c1ccc(C(F)(F)F)cc1 (centres undefined) | 100 nM | 48 µL/min/mg | –
6 | O=C(Nc1ccc(F)cc1)N1CCc2ccsc2C1c1ccc(C(F)(F)F)cc1 (centres undefined) | 150 nM | 206 µL/min/mg | –
7 | O=C(Nc1ccccc1)N1CCc2sccc2C1c1ccc(F)cc1 (centres undefined) | 1840 nM | > 399 µL/min/mg | –
8 | O=C(Nc1ccccc1)N1CCc2sccc2C1c1ccccc1C(F)(F)F (centres undefined) | 240 nM | > 399 µL/min/mg | –
9 | COc1ccc(NC(=O)N2CCc3sccc3C2c2ccc(C(F)(F)F)cc2)cc1 (centres undefined) | 2320 nM | 203 µL/min/mg | –
10 | O=C(Nc1ccccc1)N1CCc2sccc2C1c1cccc(Cl)c1 (centres undefined) | 2890 nM | > 399 µL/min/mg | –
11 | O=C(Nc1cccc(F)c1)N1CCc2sccc2C1c1ccc(C(F)(F)F)cc1 (centres undefined) | 780 nM | 278 µL/min/mg | –
12 | O=C(c1ccc(F)cc1)N1CCc2sccc2C1c1ccc(C(F)(F)F)cc1 (centres undefined) | > 20000 nM | 248 µL/min/mg | –
13 | O=C(N1CCOCC1)N1CCc2sccc2C1c1ccc(C(F)(F)F)cc1 (centres undefined) | > 20000 nM | > 399 µL/min/mg | –
14 | O=C(c1ccccc1F)N1CCc2sccc2C1c1ccc(C(F)(F)F)cc1 (centres undefined) | 510 nM | > 399 µL/min/mg | –
15 | CC1c2ccsc2CCN1C(=O)Nc1ccccc1 (centres undefined) | 6800 nM | – | –
16 | CC(C)N1CCc2sccc2C1c1ccc(C(F)(F)F)cc1 (centres undefined) | > 20000 nM | < 14 µL/min/mg | –
17 | O=C(Nc1ccc(F)cc1)N1Cc2ccccc2C1c1ccc(C(F)(F)F)cc1 (centres undefined) | 340 nM | 64 µL/min/mg | –
18 | Cn1cnc2c1CCN(C(=O)Nc1ccc(F)cc1)C2c1ccc(C(F)(F)F)cc1 (centres undefined) | 260 nM | 36 µL/min/mg | –
19 | O=C(Nc1ccc(F)cc1)N1CCc2ccccc2[C@H]1c1ccc(C(F)(F)F)cc1 | – | – | AUC(0-inf) [3]: 763 ng·h/mL; Vd [4]: 15.3 L/kg; AUC(0-inf) [7]: 1750 ng·h/mL; Cmax [8]: 265 ng/mL; bioavailability [9]: 57%; EC50 [10]: 0.209 µg/mL (≈ 0.504 µM); inhibition [10]: Dose-dependent effect; inhibition in vivo at 3 mg/kg [11]: 30%; inhibition in vivo at 30 mg/kg [12]: > 80%; Cp [13]: 460 ng/mL
20 | CC(C)CN1CCc2sccc2C1c1ccc(C(F)(F)F)cc1 (centres undefined) | > 20000 nM | – | –
21 | O=C(Nc1ccccc1)N1CCc2sccc2C1c1cccc(F)c1 (centres undefined) | 1320 nM | > 399 µL/min/mg | –
22 | O=C(Nc1ccc(F)cc1)N1CCCCC1c1ccc(C(F)(F)F)cc1 (centres undefined) | 2660 nM | 285 µL/min/mg | –
23 | CCCC1c2ccsc2CCN1C(=O)Nc1ccccc1 (centres undefined) | 293 nM | > 399 µL/min/mg | –
24 | CC(C)C(=O)N1CCc2sccc2C1c1ccc(C(F)(F)F)cc1 (centres undefined) | 1260 nM | > 399 µL/min/mg | –

Row | Structure (SMILES) | IC50 [1] | microsomal CLint at 1 µM [2] | other results
25 | O=C(Nc1ccc(F)cc1)N1CCc2nc[nH]c2C1c1ccc(C(F)(F)F)cc1 (centres undefined) | 1430 nM | 23 µL/min/mg | –
26 | O=C(Nc1ccc(F)cc1)N1CCc2cc(F)ccc2C1c1ccc(C(F)(F)F)cc1 (centres undefined) | 302 nM | 40 µL/min/mg | –
27 | O=C(Nc1ccccc1)N1CCc2sccc2C1c1ccccc1F (centres undefined) | 2270 nM | > 399 µL/min/mg | –
28 | O=C(Nc1ccc(F)cc1)N1CCCc2ccccc2C1c1ccc(C(F)(F)F)cc1 (centres undefined) | > 20000 nM | 146 µL/min/mg | –
29 | O=C(NC1CC1)N1CCc2sccc2C1c1ccc(C(F)(F)F)cc1 (centres undefined) | 1210 nM | > 399 µL/min/mg | –
30 | O=C(Nc1ccc(F)cc1)N1CCc2cccc(F)c2C1c1ccc(C(F)(F)F)cc1 (centres undefined) | 790 nM | 43 µL/min/mg | –
31 | O=C(Nc1ccccc1)N1CCc2sccc2C1c1cccc(C(F)(F)F)c1 (centres undefined) | 1830 nM | > 399 µL/min/mg | –
32 | O=C(c1cccc(F)c1)N1CCc2sccc2C1c1ccc(C(F)(F)F)cc1 (centres undefined) | > 20000 nM | > 399 µL/min/mg | –
33 | O=C(Cc1ccc(F)cc1)N1CCc2sccc2C1c1ccc(C(F)(F)F)cc1 (centres undefined) | 890 nM | > 399 µL/min/mg | –
34 | O=C(Nc1ccc(F)cc1)N1CCc2occc2C1c1ccc(C(F)(F)F)cc1 (centres undefined) | 260 nM | 109 µL/min/mg | –
35 | O=C(Nc1ccccc1)N1CCc2sccc2C1c1ccccc1 (centres undefined) | 1690 nM | > 399 µL/min/mg | –
36 | O=C(Nc1ccccc1)N1CCc2sccc2C1 | > 20000 nM | 180 µL/min/mg | –
37 | O=C(Nc1ccccc1)N1CCc2sccc2C1C1CC1 (centres undefined) | 5570 nM | > 399 µL/min/mg | –
38 | FC(F)(F)c1ccc(C2NCCc3sccc32)cc1 (centres undefined) | > 20000 nM | > 399 µL/min/mg | –
39 | FC(F)(F)c1ccc(C2c3ccsc3CCN2Cc2ccccc2)cc1 (centres undefined) | > 20000 nM | > 399 µL/min/mg | –
40 | O=C(Nc1ccc(F)cc1)N1CCn2cccc2C1c1ccc(C(F)(F)F)cc1 (centres undefined) | 180 nM | 123 µL/min/mg | –
41 | O=C(Nc1ccc(F)cc1)N1CCc2ccc(F)cc2C1c1ccc(C(F)(F)F)cc1 (centres undefined) | 190 nM | 34 µL/min/mg | –
42 | O=C(Nc1ccc(F)cc1)N1CCc2scnc2C1c1ccc(C(F)(F)F)cc1 (centres undefined) | 93 nM | 110 µL/min/mg | –
43 | O=C(Nc1ccccc1F)N1CCc2sccc2C1c1ccc(C(F)(F)F)cc1 (centres undefined) | 600 nM | 342 µL/min/mg | –
44 | O=C(Nc1ccc(Cl)cc1)N1CCc2sccc2C1c1ccc(C(F)(F)F)cc1 (centres undefined) | 1630 nM | 162 µL/min/mg | –
45 | O=C(Nc1ccccc1)N1CCc2sccc2C1c1ccccc1Cl (centres undefined) | 140 nM | > 399 µL/min/mg | –
46 | O=C(Nc1ccc(F)cc1)N1CCc2ccoc2C1c1ccc(C(F)(F)F)cc1 (centres undefined) | 230 nM | 164 µL/min/mg | –
47 | O=C(Nc1ccc(F)cc1)N1CCc2sccc2C1c1ccc(C(F)(F)F)cc1 (centres undefined) | 340 nM | 178 µL/min/mg | –
48 | O=C(Nc1ccccc1)N1CCc2sccc2C1c1ccc(Cl)cc1 (centres undefined) | 560 nM | > 399 µL/min/mg | –
